Screens (PubChem BioAssay)
M1 ag – activates the M1 muscarinic receptor; B-score at 10 µM; AID 626; 3% of 64,000 active; CHO-M1 cells, Fluo-4 calcium fluorescence, agonist mode; stronger effect = higher value;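 active means fluorescence rise, raw or as B-score row- and column-corrected plate score, outside the 99.7% band of its plate's samples, either direction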
AP ELISA ortho – orthogonal test for alternative complement pathway inhibitors | Human serum alternative complement pathway, LPS-coated ELISA, C3 deposition; tested in compound mixtures | inhibition, % at 5 µM | 0.08% of 62,000 active | AID 1235;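 active means inhibition above 30% in each of the two pooled mixtures holding the compound, so the lower value exceeds 30%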;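 further: 0% = serum in Mg-EGTA without compound and 100% = EDTA serum blank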
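Test system: human serum alternative complement pathway, C3 deposition on LPS-coated wells; also added: Plate-bound LPS; doses: 5 µM per compound in ten-compound mixtures; schedule: 1 h at 37 °C; detection: Anti-C3 ELISA, OD 450 nm; evaluation: percent inhibition of C3 deposition onto LPS; repeats: two pool placements per compound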
D1 mod – D1 dopamine receptor (human) allosteric modulation; P21728; HEK293 D1, CRE-luciferase, dopamine EC30 potentiation; actives deviate in either direction; 5.9% of 58,000 active; B-score at 10 µM;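 active means luminescence count or its row- and column-corrected plate score outside the 99.7% band of the plate's sample wells, on either side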
mHtt clearance – mutant huntingtin protein clearance. inhibition, % at 1.5 µM. AID 853. 0.42% of 47,000 active. HeLa Exon1htt(103Q)mCFP, aggregate imaging; zero = plate's median compound well;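 active means inhibition of aggregate fluorescence above about 70%, also judged a hit by eye on the cell image, limit read from the data, passing the limit was not always enough; inconclusive means no rule stated for this call; inactive means not judged a hit on image review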;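 further: cells exposed to compound for three days before fixation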
M1 antagonist – antagonists of rat M1 muscarinic receptor. 3.4% of 64,000 active. B-score at 10 µM. P08482. CHO-M1 cells, Fluo-4 calcium, ACh EC80 antagonist mode; stronger effect = lower value;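 active means calcium fluorescence response, raw or row-and-column corrected B-score, differing from the plate sample mean either way at a set confidence level, mostly lower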
Target sequence (P08482 whole entry, looked up): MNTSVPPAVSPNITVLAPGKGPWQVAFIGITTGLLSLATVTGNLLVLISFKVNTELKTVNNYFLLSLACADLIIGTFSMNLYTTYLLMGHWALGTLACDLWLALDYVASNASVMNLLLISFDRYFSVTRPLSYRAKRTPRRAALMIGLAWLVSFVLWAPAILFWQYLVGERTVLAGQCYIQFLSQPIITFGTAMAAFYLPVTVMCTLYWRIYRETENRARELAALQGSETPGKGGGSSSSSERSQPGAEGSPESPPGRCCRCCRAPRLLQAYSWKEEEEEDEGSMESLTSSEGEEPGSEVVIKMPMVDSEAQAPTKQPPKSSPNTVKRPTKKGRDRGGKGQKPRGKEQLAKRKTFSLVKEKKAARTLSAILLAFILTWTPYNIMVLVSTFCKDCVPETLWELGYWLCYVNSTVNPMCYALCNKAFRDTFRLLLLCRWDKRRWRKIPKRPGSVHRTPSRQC
M1 ag confirm – rat M1 muscarinic agonism, confirmation | CHO-M1 cells, Fluo-4 calcium fluorescence, agonist mode; actives lie on both sides | AID 1488 | shares compounds with M1 ag | 19% of 1,700 active | fluorescence change (max-min) at 10 µM;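 active means fluorescence change differs from the solvent-only DMSO control mean at a set confidence level in both duplicate runs; inconclusive means differs from solvent-only control mean in just one of two runs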;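 further: an EC20 dose of acetylcholine follows compound addition during the same imaging run; raw fluorescence intensity difference in instrument units with no normalization to controls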
M4 ag counter – rat M4 muscarinic agonism, M1 counter-screen; shares compounds with M1 ag; CHO M4/Gqi5 cells, Fluo-4 calcium fluorescence, agonist mode; actives lie on both sides; fluorescence change (max-min) at 10 µM; 9% of 1,700 active;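 active means fluorescence change differing from the plate's solvent-only control wells at 99.7% confidence in both duplicates, whether higher or lower; inconclusive means differs from solvent controls in only one of two duplicates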
An asterisk follows results filed as active; ? = inconclusive; / = not tested or not shown. The list is not random: actives were taken first. Their share in the collection is about 9%.

SMILES | M1 ag | AP ELISA ortho | D1 mod | mHtt clearance | M1 antagonist | M1 ag confirm | M4 ag counter
CCOC(=O)N1CCN(C(=O)c2ccc3nc(SCc4ccc(F)cc4)n(C)c3c2)CC1 | 4.02* | 11.7 | / | -27.0 | -2.78* | ? | -68.1
CCN(CC)Cc1c(O)ccc2c(-c3ccccc3)cc(=O)oc12 | 0.925 | 22.7 | -1.86 | -7.3 | -0.487 | / | /
Cc1cc(-c2ccccc2)nc2[n+]1CCN2C | -0.641 | 9.3 | -0.213 | -118.1 | -1.16 | / | /
CC(C)N(CCc1ccncc1)C(=O)Nc1ccc(Cl)c(Cl)c1 | 0.0154 | 13.5 | -0.0162 | 21.4 | -1.51 | / | /
O=C(CCN1CCN(c2ccccc2F)CC1)Nc1ccccc1F | -0.212 | 21.9 | 2.92 | -39.4 | -0.512 | / | /
Clc1ccc(Oc2nnnn2-c2ccccc2)cc1 | / | / | / | 16.1 | / | / | /
CC(=O)c1sc(NC(=O)C2(F)C(F)(F)C(F)(F)C(F)(F)C(F)(F)C2(F)F)nc1C | 9.24* | 2.5 | -2.11* | / | 0.12 | 31.7 | ?
CCCCn1cnc2c(c1=O)c1nc3ccccc3nc1n2Cc1ccc2c(c1)OCO2 | 0.00804 | -2.5 | 0.792 | / | 0.32 | / | /
CCN(CC)c1ccc(NC(=O)C2CCCN(S(=O)(=O)c3cccnc3)C2)c(C)c1 (centres undefined) | -1.29 | 9.6 | -0.396 | 49.0 | 0.016 | / | /
O=S(=O)(NCc1ccccc1)c1ccc2c(c1)OCCO2 | 7.43* | -1.5 | 0.146 | / | 0.78 | -4.62 | -9.38
O=c1oc(-c2ccco2)nc2ccccc12 | 0.241 | 9.7 | 0.286 | / | 0.0461 | / | /
CCCC(=O)N1CCN(c2ccc(NC(=O)c3cc4ccccc4o3)cc2Cl)CC1 | 6.89* | 13.3 | -2.69 | / | -1.59 | -17.2 | -33.9
c1ccc(-c2cn3nc(-c4ccccc4)sc3n2)cc1 | 0.27 | 8.6 | -8.22* | / | -0.43 | / | /
Cc1c(Cc2c(Cl)cccc2Cl)c(=O)ccn1C(C)c1ccccc1 (centres undefined) | / | / | / | -13.6 | / | / | /
NC(=O)c1nn(-c2cccc(Cl)c2)c(=O)cc1O | / | / | / | 19.1 | / | / | /
O=C1c2cccc3c(N4CCCCC4)ccc(c23)C(=O)N1c1ccccn1 | 78.1* | 2.5 | -0.573 | / | -1.51 | 775* | 819*
CC1CCCN(C/C(O)=C(\C#N)c2nc3ccccc3[nH]2)C1 (centres undefined) | 5.38* | 16.3 | 0.0397 | / | -4.17* | ? | -28.1
Cc1cc(C)n(-c2nc(NCC3CCCO3)c3c4c(sc3n2)COC(C)(C)C4)n1 (centres undefined) | 3.43* | 21.6 | 1.21 | / | -0.988 | -18 | -16.6
CCOC(=O)N1CCN(c2c(NCCN3CCN(Cc4ccccc4)CC3)c(=O)c2=O)CC1 | -0.955 | 10.7 | 0.202 | / | -0.597 | / | /
CCCCNc1cc(=O)n(C)c(=O)[nH]1 | 0.249 | 17.1 | / | / | 0.733* | / | /
Cc1ccc(C)c(N2CCN(C(=O)COc3cc(=O)n(C)c4ccccc34)CC2)c1 | 5.48* | 5.9 | -0.0313 | 29.0 | 0.457 | -8.57 | -36.8
COC(=O)c1ccsc1NC(=O)c1ccc(Cl)s1 | -0.127 | 21.0 | 3.15 | / | -0.58 | / | /
S=c1[nH]nc(Cc2sc(-c3ccccc3)nc2-c2ccccc2)o1 | / | / | / | 11.1 | / | / | /
O=C(O)CCCc1nc2ccccc2s1 | -0.883 | 18.8 | -1.14 | 40.0 | 0.185 | / | /
CCc1ccc(-c2nc(CN3CCC(C(=O)NCCN(CC)c4ccccc4)CC3)c(C)o2)cc1 | 1.07 | 18.9 | -1.38 | / | 0.463 | / | /
CCCc1nnc(SCC(=O)N2CCCCC2)n1CCCOC | / | / | / | 25.8 | / | / | /
Cc1ccc2nc(-c3ccccn3)cc(C(=O)N3CCN(c4ncccn4)CC3)c2c1 | 3.57* | 13.3 | 2.5 | / | -2.14 | -1.89 | -22.5
Cc1ccc2oc(=O)c3cc(C(=O)N4CCN(c5ncccn5)CC4)sc3c2c1 | 1.35 | 10.6 | 1.2 | / | 0.652 | / | /
CCC1Oc2ccc(C)cc2N(CC(=O)NCC2COc3ccccc3O2)C1=O (centres undefined) | / | / | / | 25.8 | / | / | /
